These results are taken from ChEMBL document CHEMBL1157745, “Structure-based discovery of A2A adenosine receptor ligands” (J Med Chem, 2010).

In series [1] the target is T1, Adenosine receptor A1 (Homo sapiens) (UniProt P30542).
T1 sequence (whole entry): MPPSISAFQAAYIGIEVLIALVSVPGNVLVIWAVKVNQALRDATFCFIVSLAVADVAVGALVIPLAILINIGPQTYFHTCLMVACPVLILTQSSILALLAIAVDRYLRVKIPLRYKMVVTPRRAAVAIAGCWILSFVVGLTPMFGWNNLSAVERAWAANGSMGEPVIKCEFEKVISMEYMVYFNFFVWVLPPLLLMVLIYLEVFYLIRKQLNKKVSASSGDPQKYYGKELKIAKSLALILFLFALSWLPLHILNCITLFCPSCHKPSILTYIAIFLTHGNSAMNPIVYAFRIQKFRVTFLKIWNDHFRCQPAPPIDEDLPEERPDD
The experiment in a line: Displacement of [3H]R-PIA from human recombinant adenosine A1 receptor expressed in CHO cells at 20 uM after 60 mins by scintillation counting. The format is cell-based.

Series [2] addresses T2, Adenosine receptor A3 (Homo sapiens) (UniProt P0DMS8).
T2 sequence (whole entry): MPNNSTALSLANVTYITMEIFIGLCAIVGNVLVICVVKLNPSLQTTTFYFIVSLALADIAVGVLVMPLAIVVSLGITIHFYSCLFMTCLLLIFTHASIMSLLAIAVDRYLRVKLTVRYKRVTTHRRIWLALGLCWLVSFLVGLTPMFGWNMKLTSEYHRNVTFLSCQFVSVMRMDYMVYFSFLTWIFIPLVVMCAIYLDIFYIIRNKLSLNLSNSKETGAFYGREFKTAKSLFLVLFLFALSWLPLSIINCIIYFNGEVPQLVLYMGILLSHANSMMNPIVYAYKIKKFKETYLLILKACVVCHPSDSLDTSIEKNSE
The experiment in a line: Displacement of [125I]I-AB-MECA from human recombinant adenosine A3 receptor expressed in CHO cells at 20 uM after 60 mins by gamma counting. In general terms: In a radioligand displacement assay an active substance lowers the binding of a labelled ligand.

The next series concerns the target Adenosine receptor A2a (Homo sapiens, UniProt P29274). Description: Displacement of [3H]CGS21680 from human recombinant adenosine A2A receptor expressed in HEK293 cells after 60 mins by scintillation counting. It is filed as cell-based.
In series [3] the target is Cruzipain (Trypanosoma cruzi) (UniProt P25779). The experiment in a line: Inhibition of Trypanosoma cruzi cruzain at 10 uM preincubated for 5 mins before substrate addition by spectrophotometry. The conditions noted are these: in the assay text read “spectrofluorimetry” for “spectrophotometry”. In short, it runs like this: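 Enzyme (0.8 nM) preincubated with compound 5 min in 100 mM sodium acetate pH 5.5, 5 mM DTT, with and without 0.1% Triton X-100; started with Z-FR-AMC (2.5 μM final, enzyme 0.4 nM final), 0.5% DMSO; fluorescence ex 355/em 460 nm over 5 min; duplicates, DMSO controls.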

The nature of series [4]: Colloidal aggregation at 10 uM by dynamic light scattering assay. The format is physicochemical. The method in brief:
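Compounds diluted from concentrated DMSO stocks into filtered 50 mM KPi, pH 7.0; particle formation checked by dynamic light scattering with 826.6 nm laser at 100% power, detector angle 90°.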

Series [5] in a line: Inhibition of beta-lactamase AmpC preincubated for 5 mins before substrate addition by spectrophotometry. In short, it runs like this: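 In 50 mM potassium phosphate pH 7.0, 1 nM enzyme incubated 5 min with compound at 10 μM (0.1% DMSO); CENTA added to 92 μM final; absorbance at 405 nm followed for 5 min; duplicates with DMSO controls.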
For series [6], the species on record is Homo sapiens. Description: Selectivity ratio of Ki for human recombinant adenosine A1 receptor to KI for human recombinant adenosine A2A receptor.
The species entered for series [7] is Homo sapiens. The experiment in a line: Selectivity ratio of Ki for human recombinant adenosine A3 receptor to KI for human recombinant adenosine A2A receptor.

SMILES strings stand for the structures. pKi: −log10 of the molar value. Calls of active or inactive are those of the source. The calls are words filed in the database; no cut-off is given here.

Adenosine receptor A2a, sequence (P29274 whole entry): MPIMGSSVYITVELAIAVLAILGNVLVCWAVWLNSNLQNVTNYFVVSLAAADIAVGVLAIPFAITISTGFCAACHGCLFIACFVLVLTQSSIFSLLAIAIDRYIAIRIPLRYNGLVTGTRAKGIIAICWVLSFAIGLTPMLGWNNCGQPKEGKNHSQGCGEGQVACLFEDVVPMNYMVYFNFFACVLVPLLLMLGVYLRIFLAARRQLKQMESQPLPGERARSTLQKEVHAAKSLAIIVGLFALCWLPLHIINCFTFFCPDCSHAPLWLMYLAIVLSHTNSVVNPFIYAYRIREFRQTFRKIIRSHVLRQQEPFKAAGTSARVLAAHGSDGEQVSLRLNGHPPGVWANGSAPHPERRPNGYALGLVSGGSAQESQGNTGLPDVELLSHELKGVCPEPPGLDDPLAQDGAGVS
Cruzipain (Trypanosoma cruzi), sequence (P25779 123-467 limits assumed): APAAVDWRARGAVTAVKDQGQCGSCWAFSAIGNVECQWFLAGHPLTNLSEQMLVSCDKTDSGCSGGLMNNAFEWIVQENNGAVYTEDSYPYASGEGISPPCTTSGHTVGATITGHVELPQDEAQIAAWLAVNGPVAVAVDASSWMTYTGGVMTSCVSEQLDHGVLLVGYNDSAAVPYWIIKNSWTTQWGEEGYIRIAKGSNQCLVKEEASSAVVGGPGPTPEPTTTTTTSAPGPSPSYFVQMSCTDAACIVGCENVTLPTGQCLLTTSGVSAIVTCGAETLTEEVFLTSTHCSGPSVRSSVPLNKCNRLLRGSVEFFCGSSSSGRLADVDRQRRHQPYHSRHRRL

On to `N=C(NCCc1c[nH]c2ccccc12)Nc1ncccn1`, for which the Activity in series [1] worked out at 4%; in series [2] it was 8%.

For the molecule `Cc1cc(C)nc(NC(=N)NCCc2ccsc2)n1`, the results for the Activity in series [1] and in series [2] were 3% and 21%, respectively.

By pKi is commonly meant −log10 of the Ki, conventionally taken in molar units. As to `NC(=NCCc1c[nH]c2ccccc12)Nc1ncccn1`, the pKi at Adenosine receptor A2a is 5.23.

Turning to `COc1ccc2c(c1)oc1c(-c3ccncc3)c(C#N)c(N)c(C#N)c12`, the outcome in series [3] was inactive. The Activity in series [1] was 5%; in series [4], “Not Active”; in series [2] it was 28%. Besides, the pKi at Adenosine receptor A2a was 5.57.

Consider `Cc1cc(C)nc(NC(N)=NCCc2ccsc2)n1`, for which the pKi at Adenosine receptor A2a is 6.40.

With `Cc1cccc(O[C@H](C)C(=O)Nc2nc(-c3ccccc3)n[nH]2)c1`, the outcome in series [3] was inactive. In addition, the inhibition entry in series [5] was “inactive”.

`COc1ccc2c(CCNC(=N)Nc3nc(C)cc(C)n3)c[nH]c2c1`: the Activity came to 5% in series [1] and 20% in series [2]. Moreover, the pKi at Adenosine receptor A2a was 6.22.

Turning to `Cc1cccc(Nc2nc3c([nH]2)c(=O)n(C)c(=O)n3C)c1`, the Activity in series [1] was determined as 6%; in series [2], 17%. Further, the pKi on Adenosine receptor A2a was 5.92.

Regarding `Cc1cccc(O[C@H](C)C(=O)Nc2nnc(-c3ccccc3)[nH]2)c1`, the Activity result in series [4] was “Not Active”.

In the case of `Cc1cc(C)nc(NC(=N)NCCc2c[nH]c3ccc(F)cc23)n1`, in series [3], the result was Active. In addition, the inhibition entry in series [5] is “inactive”. Moreover, the Ratio Ki in the series filed under Homo sapiens [6] and in the series filed under Homo sapiens [7] was 50 in each case. Besides, the Activity stood at 25% in series [1] and 18% in series [2].

For the molecule `COc1ccc(CCNC(=N)Nc2nc(C)cc(C)n2)cc1`, the Activity in series [1] came to 10%; in series [2], 9%. Besides, on Adenosine receptor A2a, the pKi is 6.05.

Take `COc1ccc(-c2cc(=O)[nH]c(Nc3ccccc3)n2)cc1OC`: the Activity in series [1] was 4%; in series [2], 37%. Also, the pKi on Adenosine receptor A2a is 5.44.

Regarding `Cc1ccc2nc(Nc3nc(C)cc(C)n3)[nH]c2c1`, the result in series [3] was inactive. The Activity was 12% in series [1], “Not Active” in series [4] and 15% in series [2]. Also, the pKi at Adenosine receptor A2a was 5.89.

For the molecule `Cc1cc(C)nc(NC(N)=NCCc2c[nH]c3ccc(F)cc23)n1`, the negative logarithm of the Ki (pKi) at Adenosine receptor A2a was 6.70. The result in series [4] was Active.

Turning to `CNc1ccccc1C(=O)/N=C(\N)Nc1nc(C)c2ccccc2n1`, the Activity in series [1] is 15%; in series [2], 8%. Besides, the pKi at Adenosine receptor A2a is 5.06.

For `Cc1cc(C)nc(NC(=N)NCCc2c[nH]c3ccccc23)n1`, the Activity was found to be 19% in series [1] and 16% in series [2]. For the same molecule, the pKi on Adenosine receptor A2a was 6.40.
